Published values gathered from unrelated publications.
Lines come from different studies, so protocols differ.
Read-out: cell growth or viability

| Structure (SMILES) | cell line | assay | setting | IC50 |
| --- | --- | --- | --- | --- |
| O=C(O)c1ccc(NCc2cccc(C(F)(F)F)c2)cc1 | NCI-H69 | resazurin | 72 h | > 100000 nM |
| Cc1cc2c(C(N)=O)cccc2n1-c1nc(NCc2ccccc2)c2c(n1)NC(C)CC2 (stereo not drawn) | RPMI-8226 | ATP luminescence | 72 h | 1300 nM |
| CC(C)(C)c1cnc(CSc2cnc(NC(=O)C3CCNCC3)s2)o1 | TC-71 | MTT | 72 h | 48.9 nM |
| C=CCn1c(=O)c2cnc(Nc3ccc(N4CCN(C)CC4)cc3)nc2n1-c1ccc2c(n1)[C@@](O)(CC)CC2 | OVCAR-3 | ATP luminescence | 72 h | 295 nM |
| CC(C)(C)c1cnc(CSc2cnc(NC(=O)C3CCN(C(=O)CCOCCCN4Cc5cc6c(cc5C4)C(=O)N(C4CCC(=O)NC4=O)C6=O)CC3)s2)o1 (stereo not drawn) | TC-71 | MTT | 72 h | 16.9 nM |
| COc1cccc(CNc2ccc(C(=O)O)cc2)c1OC | NCI-H69 | resazurin | 72 h | > 100000 nM |
| COc1ccc2c(c1)OC1=C(C(=O)CC(C)(C)C1)C2c1c(C(=O)O)[nH]c2ccccc12 (stereo not drawn) | 3T3-L1 | MTT | 72 h | 24.5 µg/mL |
| Cc1cc2c(C(N)=O)cccc2n1-c1nc2c(c(NCc3ccccc3)n1)CCCN2 | RPMI-8226 | ATP luminescence | 72 h | 900 nM |
| CC(C)(C)c1cnc(CSc2cnc(NC(=O)C3CCN(C(=O)CCOCCN4Cc5cc6c(cc5C4)C(=O)N(C4CCC(=O)NC4=O)C6=O)CC3)s2)o1 (stereo not drawn) | TC-71 | MTT | 72 h | 8.93 nM |
| COc1cccc2c1C(=O)c1c(O)c3c(c(O)c1C2=O)C[C@@](O)(C(=O)CO)C[C@@H]3O[C@H]1C[C@H](N)[C@H](O)[C@H](C)O1 | ACHN | MTT | 24 h | 36100 nM |
| COc1ccc(CNc2ccc(C(=O)O)cc2)cc1 | NCI-H69 | resazurin | 72 h | > 100000 nM |
| CC(C)(C)c1cnc(CSc2cnc(NC(=O)C3CCN(C(=O)CCCCCCCN4Cc5cc6c(cc5C4)C(=O)N(C4CCC(=O)NC4=O)C6=O)CC3)s2)o1 (stereo not drawn) | TC-71 | MTT | 72 h | 8.52 nM |
| Cc1cc2c(C(N)=O)cccc2n1-c1nc2c(c(NCc3ccccc3O)n1)CCCN2 | RPMI-8226 | ATP luminescence | 72 h | 9800 nM |
| CC(C)(C)c1cnc(CSc2cnc(NC(=O)C3CCN(C(=O)CCCCCCCCCN4Cc5cc6c(cc5C4)C(=O)N(C4CCC(=O)NC4=O)C6=O)CC3)s2)o1 (stereo not drawn) | TC-71 | MTT | 72 h | 71.7 nM |
| O=C(O)c1ccc(NCc2cccc(O)c2)cc1 | NCI-H69 | resazurin | 72 h | > 100000 nM |
| Cc1cc2c(C(N)=O)cccc2n1-c1nc2c(c(OCc3ccccc3)n1)CCCN2 | RPMI-8226 | ATP luminescence | 72 h | 4500 nM |
| O=C(O)c1ccc(NCc2ccc(Br)cc2)cc1 | NCI-H69 | resazurin | 72 h | > 100000 nM |
| CONC(=O)c1cccc2c1cc(C)n2-c1nc2c(c(NCc3ccccc3)n1)CCCN2 | RPMI-8226 | ATP luminescence | 72 h | 500 nM |
| CC(C)(C)c1cnc(CSc2cnc(NC(=O)C3CCN(C(=O)CCCCN4Cc5cc6c(cc5C4)C(=O)N(C4CCC(=O)NC4=O)C6=O)CC3)s2)o1 (stereo not drawn) | TC-71 | MTT | 72 h | 13 nM |
| O=C(O)c1ccc(NCc2ccccc2)cc1 | NCI-H69 | resazurin | 72 h | > 100000 nM |
| CONC(=O)Cc1c(C)n(-c2nc3c(c(NCc4ccccc4)n2)CCCN3)c2ccccc12 | RPMI-8226 | ATP luminescence | 72 h | 8000 nM |
